Calls of active or inactive are those of the source. The rule behind the calls is not given here.
Assays:
[1] = Induction of RGS10 expression in mouse single close BV-2 cells assessed as RGS10 protein level by measuring luminescence signal measured after 24 hrs by Nano-Glo HiBit Lytic detection assay; format: functional; parameters: concentration or dose not given beside the values
How it was run: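 BV-2-RGS10-HiBiT single-clone cells (CRISPR HiBiT tag at RGS10 C-terminus) in phenol red-free DMEM, 10% ultralow IgG FBS; IFNγ 10 ng/mL final plus compound 1–100 μM, 24 h, 37 °C. GF-AFC viability fluorescence (390/505) read first, then Nano-Glo HiBiT lytic luminescence (LgBiT 1:100, substrate 1:50); RLU/RFU expressed as % of IFNγ alone; 4 independent experiments in triplicate.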

BV-2 [2] = test: Reversal of IFNgamma-induced inflammatory gene expression in mouse single close BV-2 cells assessed as reversal of TNFalpha expression at 20 uM measured after 24 hrs by qRT-PCR analysis; format: functional, cell-based
How it was run: (§1)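 BV-2 cells treated 24 h with IFNγ 10 ng/mL with or without compound at 20 μM; iNOS, COX-2 and TNFα mRNA measured by one-step qRT-PCR (100 ng RNA template, 0.4 μM primers, 40 cycles), Cq read each cycle.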

BV-2 [3] = test: Reversal of IFNgamma-induced inflammatory gene expression in mouse single close BV-2 cells assessed as reversal of iNOS expression at 20 uM measured after 24 hrs by qRT-PCR analysis; format: functional, cell-based; how it was run: as §1
[4] = Reversal of IFNgamma-induced RGS10 silencing in mouse single close BV-2 cells assessed as RGS10 protein level by measuring luminescence signal measured after 24 hrs by Nano-Glo HiBit Lytic detection assay; settings: BV-2, 24 h
[5] = (§2) Reversal of LPS-induced RGS10 silencing in mouse single close BV-2 cells assessed as RGS10 protein level by measuring LPS response measured after 24 hrs by Nano-Glo HiBit Lytic detection assay; format: functional; parameters: concentration or dose not given beside the values
How it was run: (§3)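 HiBiT-knock-in BV-2 single clone exposed to LPS at 10 ng/mL final for 24 h at 37 °C in phenol red-free assay medium; RGS10-HiBiT measured by Nano-Glo HiBiT lytic detection (LgBiT 1:100, substrate 1:50), luminescence read after 15 min at room temperature.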

[6] = Reversal of IFNgamma-induced RGS10 silencing in mouse single close BV-2 cells assessed as IFN response measured after 24 hrs by Nano-Glo HiBit Lytic detection assay relative to control; format: functional; parameters: concentration or dose not given beside the values
How it was run: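 HiBiT-tagged BV-2-RGS10 clone treated with compound at 20 μM plus IFNγ 10 ng/mL for 24 h at 37 °C; viability by GF-AFC fluorescence, then HiBiT lytic luminescence; signal normalized RLU/RFU, expressed as % of IFNγ-alone signal; four independent experiments in triplicate, one-way ANOVA with Dunnett's test.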

BV-2 [7] = test: Reversal of IFNgamma-induced RGS10 silencing in mouse single close BV-2 cells assessed as suppression of RGS10 protein level at 20 uM measured after 24 hrs by Western blot analysis; format: functional, cell-based
How it was run: (§4)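 Parental BV-2 cells, IFNγ 10 ng/mL with compound 20 μM for 24 h or 48 h; lysates in Tris/NaCl/Triton/SDS buffer with protease inhibitors, equal protein on 12% SDS-PAGE, goat anti-RGS10 (1:1,000) with β-actin or GAPDH loading control, infrared secondary detection; four independent experiments in duplicate.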

BV-2 [8] = test: as §2; format: functional; parameters: concentration or dose not given beside the values; how it was run: as §3
BV-2 [9] = test: Reversal of IFNgamma-induced RGS10 silencing in mouse single close BV-2 cells assessed as suppression of RGS10 protein level at 20 uM measured after 48 hrs by Western blot analysis; format: functional, cell-based; how it was run: as §4
BV-2 [10] = test: Reversal of IFNgamma-induced RGS10 silencing in mouse single close BV-2 cells assessed as increase in of RGS10 mRNA level measured after 24 hrs by qRT-PCR analysis; format: functional, cell-based; settings: dose 0.5-20 µM
How it was run: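 Parental BV-2 cells given IFNγ 10 ng/mL for 24 h with compound 0.5–20 μM; RGS10 mRNA by one-step qRT-PCR (100 ng RNA, 0.4 μM primers; RT 55 °C 10 min, 40 cycles 95 °C/60 °C), Cq values with melt curve.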

BV-2 [11] = test: Reversal of IFNgamma-induced inflammatory gene expression in mouse single close BV-2 cells assessed as reversal of COX-2 expression at 20 uM measured after 24 hrs by qRT-PCR analysis; format: functional, cell-based; how it was run: as §1

Row | Compound | Activity [1] [%] | Activity (BV-2 [2]) | Activity (BV-2 [3]) | EC50 [4] [µM] | Activity [5] [%] | Activity [6] [%] | Activity (BV-2 [7]) | Activity (BV-2 [8]) | Activity (BV-2 [9]) | Activity (BV-2 [10]) | Activity (BV-2 [11])
1 | Cc1oc(-c2ccc(Cl)cc2)nc1CN1CCCC(C(=O)N2CCN(C(=O)c3ccco3)CC2)C1 (centres undefined) | 101.8 | inactive | Active | 78.8 | 116.9 | 172.8 | inactive | – | – | – | –
2 | CCNc1ncnc2sc3c(c12)CCN(Cc1ccncc1)C3 | 97.1 | – | – | – | 89.5 | 94 | – | – | – | – | –
3 | COc1cccc(CNC(=O)c2ccc3c(Cl)c4c(nc3c2)CCCC4)c1 | 104.6 | – | – | – | 97.4 | 141.3 | – | – | – | – | –
4 | O=C(CN1C(=O)NC(c2ccc(Cl)cc2)C2=C1COC2=O)Nc1ccc(F)c(F)c1 (centres undefined) | 69.6 | inactive | Active | 23.5 | 84.1 | 171.6 | inactive | – | – | – | –
5 | COc1ccc(C2NC(=O)N(CC(=O)N3CCCCCC3)C3=C2C(=O)OC3)cc1 (centres undefined) | 104.8 | – | – | – | 87.4 | 102.4 | – | – | – | – | –
6 | O=C(CN1C(=O)NC(c2ccc(Cl)cc2)C2=C1COC2=O)Nc1cc(F)cc(F)c1 (centres undefined) | 56.8 | inactive | Active | 31.2 | 80.4 | 186.7 | inactive | – | – | – | –
7 | Cc1ccc(-n2c(=O)c3c(cc(C)n3C)n(CC(=O)Nc3ccc(Br)cc3F)c2=O)cc1 | 156.8 | – | – | – | – | 90.1 | – | inactive | – | – | –
8 | COCCOC1CCN(C(=O)Nc2ccc(C(=O)OC)cc2)CC1 | 101.2 | – | – | – | 121.7 | 106.7 | – | – | – | – | –
9 | CCc1cc(-c2csc(S(=O)(=O)Nc3ccc(C)cc3Br)c2)on1 | 76.8 | inactive | Active | 33.6 | 104.1 | 206.2 | inactive | – | Active | Dose-dependent-effect; Significant Reversal Achieved At > 5 Um | Active
10 | Cc1cc(C)c2c(=O)cc(CN(Cc3ccccc3)Cc3ccco3)[nH]c2c1 | 98.5 | inactive | Active | 13.8 | 92.8 | 230.6 | inactive | – | – | – | Active
11 | Cc1cc(C)cc(Nc2nc(C)cc(=O)n2CC(=O)Nc2cccc(C#N)c2)c1 | 116.1 | – | – | – | 105.8 | 102.4 | – | – | – | – | –
12 | O=C(Nc1ccc(F)cc1)c1cc2n(n1)CC(c1ccc3c(c1)OCO3)OC2 (centres undefined) | 113.8 | – | – | – | 105.3 | 123.2 | – | – | – | – | –
13 | CC1=NS(=O)(=O)N(C)C=C1C(=O)OCc1nc(-c2cccc(F)c2)no1 | 78.9 | – | – | – | 90.3 | 94.3 | – | – | – | – | –
14 | CCOc1ccc(-c2nc(C3CC(=O)N(c4ccc(C)cc4)C3)no2)cc1 (centres undefined) | 85.6 | – | – | – | 104.7 | 97.4 | – | – | – | – | –
15 | Cc1cccc(-n2c(=O)c3c(cc(C)n3C)n(CC(=O)Nc3ccc(C(F)(F)F)cc3)c2=O)c1 | 95.9 | – | – | – | 113.8 | 145.1 | – | – | – | – | –

Source: ChEMBL document CHEMBL6078650, “A Phenotypic High-Throughput Screen Identifies Small Molecule Modulators of Endogenous RGS10 in BV-2 Cells” (J Med Chem, 2024)
